Experimental data collected from several papers.
Compare with care: the assays were run in different laboratories.
Target: Mitogen-activated protein kinase 1 (MAPK1, Homo sapiens, UniProt P28482)

O=C1C=C(Nc2ccc(OCc3cn(Cc4ccccc4)nn3)cc2)C(=O)c2ccccc21
inhibition (enzyme activity; inhibitor; radiometric; 10 µM): 18%

CC#CC(=O)N1CCC[C@H]1c1nc(-c2ccc(C(=O)Nc3ccccn3)cc2)c2c(N)nccn12
inhibition (enzyme activity; inhibitor; 1 µM): 3%

C#Cc1cc(-c2cc(Nc3nc(N[C@@H](C)c4ccc(F)cn4)ncc3Cl)n[nH]2)ccc1C=O
inhibition (enzyme activity; inhibitor; 0.2 µM): 10.4%

CCCCC(=O)Nc1ccc(-c2ccc3ncn(CCC)c(=O)c3c2)cn1
remaining binding (binding; competition with immobilised ligand; 0.5 µM): 89%

COc1ccc2[nH]c3c4[nH]c5ccc(OC)cc5c4c4c(c3c2c1)C(=O)NC4=O
remaining binding (binding; 1 µM): 76%

C=CC(=O)N1CCC([C@@H]2CCNc3c(C(N)=O)c(-c4ccc(Oc5ccccc5)cc4)nn32)CC1
inhibition (enzyme activity; inhibitor; 1 µM): 10%

C[C@H]1CC[C@H](n2c3cnccc3c3cnc(Nc4ccc5c(n4)CCN(C(=O)CO)C5)nc32)CC1
remaining signal (cell-free assay; 1 µM): 100%

Cc1cc(O)c(-c2ccc([C@@H](C)CN(C)C)cc2)c2c1[nH]c(=O)c1sccc12
inhibition (enzyme activity; inhibitor; 0.1 µM): 6.8%

COc1ccc2oc(-c3ccc4nc(N)oc4c3)c/c(=N\c3ccccc3NC(=O)CCN)c2c1
remaining binding (binding; 1 µM): 97%
